Assay results reported in ChEMBL document CHEMBL4145471, “New 1,5 and 2,5-disubstituted tetrazoles-dependent activity towards surface barrier of Candida albicans” (Eur J Med Chem, 2018).
Converted amounts (≈) assume the structure as drawn.

Assays:
Format in all cases: functional
Candida albicans [1] = assay: Antifungal activity against Candida albicans ATCC 90028 at 0.5 ug/ml after 48 hrs relative to control
Method in brief: (§1)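 Planktonic broth microdilution per M27-A3 in MOPS-buffered RPMI 1640 (pH 7.0), final inoculum 1.8×10^3 cells/mL, compounds 0.0313–16 µg/mL from 1600 µg/mL stocks in ethanol or DMSO. Incubated at 35°C without agitation; OD405 read at 18 and 48 h. % inhibition was derived from test, sterility (no inoculum) and solvent growth-control wells. Amphotericin B at 0.5 µg/mL served as the 100% control.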

Candida albicans [2] = assay: Antifungal activity against Candida albicans ATCC 90028 after 72 hrs by M27-A3 microdilution method; details: ATCC 90028, 72 h
Candida albicans [3] = assay: Antifungal activity against Candida albicans ATCC 90028 after 72 hrs in presence of ergosterol by M27-A3 microdilution method; details: ATCC 90028, 72 h
Method in brief: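 Ergosterol-modified M27-A3 assay. Compounds at 512-1 µg/mL serially diluted in RPMI; the 10^3 CFU/mL inoculum is made in RPMI with ergosterol (dissolved in 10% DMSO/1% Tween 80, heated), giving 400 µg/mL ergosterol in the wells. Itraconazole and amphotericin B serve as controls. Plates at 35°C, read after 72 h. MIC is the lowest concentration without visible growth; triplicate on three days, geometric means.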

Candida albicans [4] = assay: Antifungal activity against Candida albicans ATCC 90028 at 0.5 ug/ml after 18 hrs relative to control; method in brief: as §1
Candida albicans [5] = assay: Ratio of MIC for Candida albicans ATCC 90028 in presence of ergosterol to MIC for Candida albicans ATCC 90028 in absence of ergosterol
Method in brief: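 MICs per modified M27-A3 in RPMI with or without ergosterol (final 400 µg/mL, dissolved in 10% DMSO/1% Tween 80 with heating). Inoculum 10³ CFU/mL; tetrazoles and itraconazole tested at 512–1 µg/mL, amphotericin B at 125–0.24 µg/mL. Plates were incubated at 35°C and read at 72 h; MIC was the lowest concentration with no visible growth. Run in triplicate on three days, geometric means.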

Candida albicans [6] = assay: Antifungal activity against Candida albicans ATCC 90028 after 48 hrs by M27-A3 microdilution method; details: ATCC 90028, 48 h
Candida albicans [7] = assay: Antifungal activity against Candida albicans ATCC 90028 at 16 ug/ml after 18 hrs relative to control; method in brief: as §1
Candida albicans [8] = assay: Fungicidal activity against Candida albicans ATCC 90028 at 16 ug/ml after 48 hrs by M27-A3 microdilution method
Method in brief: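 After 48 h at 35°C in M27-A3 microdilution plates (compound at 16 µg/mL), 50 µL aliquots from treated and solvent-control wells were diluted 10^4 in PBS and plated on drug-free Sabouraud dextrose agar, then incubated 48 h at 35°C. Reduction R = lg CFU/mL control − lg CFU/mL treated; R ≥ 3 defined as fungicidal.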

Candida albicans [9] = assay: Antifungal activity against Candida albicans ATCC 90028 at 8 ug/ml after 48 hrs relative to control; method in brief: as §1
Candida albicans [10] = assay: Antifungal activity against Candida albicans ATCC 90028 at 0.0313 ug/ml after 48 hrs relative to control
Candida albicans [11] = assay: Antifungal activity against Candida albicans ATCC 90028 at 0.0625 ug/ml after 48 hrs relative to control; method in brief: as §1
Candida albicans [12] = assay: Antifungal activity against Candida albicans ATCC 90028 at 0.25 ug/ml after 18 hrs relative to control
Method in brief: (§2)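 Fluconazole (water stock, diluted in RPMI 1640) tested by CLSI M27-A3 broth microdilution against C. albicans ATCC 90028. Inoculum 1.8×10^3 cells/mL in RPMI 1640 buffered with MOPS, pH 7.0. Incubation at 35°C without agitation, read at 18 and 48 h. Growth by OD405 and visually; inhibition % calculated against solvent growth-control wells after subtracting sterility-control wells.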

Candida albicans [13] = assay: Antifungal activity against Candida albicans ATCC 90028 at 4 ug/ml after 18 hrs relative to control; method in brief: as §1
Candida albicans [14] = assay: Antifungal activity against Candida albicans ATCC 90028 at 8 ug/ml after 18 hrs relative to control; method in brief: as §1
Candida albicans [15] = assay: Antifungal activity against Candida albicans ATCC 90028 at 0.0313 ug/ml after 18 hrs relative to control
Candida albicans [16] = assay: Antifungal activity against Candida albicans ATCC 90028 at 0.125 ug/ml after 18 hrs relative to control; method in brief: as §1
Candida albicans [17] = assay: Antifungal activity against Candida albicans ATCC 90028 at 2 ug/ml after 48 hrs relative to control; method in brief: as §1
Candida albicans [18] = assay: Antifungal activity against Candida albicans ATCC 90028 at 1 ug/ml after 48 hrs relative to control; method in brief: as §1
Candida albicans [19] = assay: Antifungal activity against Candida albicans ATCC 90028 at 0.125 ug/ml after 48 hrs relative to control; method in brief: as §1
Candida albicans [20] = assay: Antifungal activity against Candida albicans ATCC 90028 at 1 ug/ml after 18 hrs relative to control; method in brief: as §1
Candida albicans [21] = assay: Antifungal activity against Candida albicans ATCC 90028 at 2 ug/ml after 18 hrs relative to control; method in brief: as §1
Candida albicans [22] = assay: Antifungal activity against Candida albicans ATCC 90028 at 0.25 ug/ml after 48 hrs relative to control; method in brief: as §2
Candida albicans [23] = assay: Antifungal activity against Candida albicans ATCC 90028 at 0.0625 ug/ml after 18 hrs relative to control
Candida albicans [24] = assay: Antifungal activity against Candida albicans ATCC 90028 at 16 ug/ml after 48 hrs relative to control; method in brief: as §1
Candida albicans [25] = assay: Antifungal activity against Candida albicans ATCC 90028 at 4 ug/ml after 48 hrs relative to control; method in brief: as §1

C[C@@H]1[C@H](O)[C@@H](C)/C=C/C=C/C=C/C=C/C=C/C=C/C=C/[C@H](O[C@@H]2O[C@H](C)[C@@H](O)[C@H](N)[C@@H]2O)C[C@@H]2O[C@](O)(C[C@@H](O)C[C@@H](O)[C@H](O)CC[C@@H](O)C[C@@H](O)CC(=O)O[C@H]1C)C[C@H](O)[C@H]2C(=O)O [AMPHOTERICIN B]
Activity (Candida albicans [1]): 100% | MIC (Candida albicans [2]): 0.03 µg/mL (≈ 0.0325 µM) | MIC (Candida albicans [3]): 0.24 µg/mL | Activity (Candida albicans [4]): 100%

CCC(C)n1ncn(-c2ccc(N3CCN(c4ccc(OCC5COC(Cn6cncn6)(c6ccc(Cl)cc6Cl)O5)cc4)CC3)cc2)c1=O (stereo not given) [ITRACONAZOLE]
Ratio (Candida albicans [5]): 2

OC(Cn1cncn1)(Cn1cncn1)c1ccc(F)cc1F [FLUCONAZOLE]
MIC (Candida albicans [6]): 0.25 µg/mL (≈ 0.816 µM)

Clc1ccccc1-c1nnn(CCCN2CCOCC2)n1
Activity (Candida albicans [1]): 98.83% | Activity (Candida albicans [7]): 99.64% | Activity (Candida albicans [8]): -0.08 log10CFU/ml | Activity (Candida albicans [9]): 98.97% | Activity (Candida albicans [10]): 99.12% | Activity (Candida albicans [11]): 99% | Activity (Candida albicans [12]): 90.79% | Activity (Candida albicans [13]): 98.62% | Activity (Candida albicans [14]): 98.97% | Activity (Candida albicans [15]): 100% | Activity (Candida albicans [16]): 98.25% | Activity (Candida albicans [17]): 97.16% | Activity (Candida albicans [18]): 99.02% | Activity (Candida albicans [19]): 98.94% | Activity (Candida albicans [20]): 98.01% | Activity (Candida albicans [21]): 92.76% | Activity (Candida albicans [4]): 98.11% | Activity (Candida albicans [22]): 98.01% | Activity (Candida albicans [23]): 98.7% | Activity (Candida albicans [24]): 99.2% | Activity (Candida albicans [25]): 98.91%

Clc1ccc(-c2nnn(CCCN3CCOCC3)n2)cc1
Activity (Candida albicans [1]): 99.32% | Activity (Candida albicans [7]): 100% | Activity (Candida albicans [8]): 0.34 log10CFU/ml | Activity (Candida albicans [9]): 98.81% | Activity (Candida albicans [10]): 99.12% | Activity (Candida albicans [11]): 99.28% | Activity (Candida albicans [12]): 99.91% | Activity (Candida albicans [13]): 98.1% | Activity (Candida albicans [14]): 96.3% | Activity (Candida albicans [15]): 97.92% | Activity (Candida albicans [16]): 99.95% | Activity (Candida albicans [17]): 99.61% | Activity (Candida albicans [18]): 99.36% | Activity (Candida albicans [19]): 98.92% | Activity (Candida albicans [20]): 98.79% | Activity (Candida albicans [21]): 98.31% | Activity (Candida albicans [4]): 92.34% | Activity (Candida albicans [22]): 99.24% | Activity (Candida albicans [23]): 100% | Activity (Candida albicans [24]): 99.35% | Activity (Candida albicans [25]): 98.97%

CCOC(=O)CCn1nnc(-c2ccc(C)cc2)n1
Activity (Candida albicans [1]): 99.16% | Activity (Candida albicans [7]): 99.98% | Activity (Candida albicans [8]): -0.23 log10CFU/ml | Activity (Candida albicans [9]): 99.14% | Activity (Candida albicans [10]): 98.81% | Activity (Candida albicans [11]): 98.79% | Activity (Candida albicans [12]): 98.38% | Activity (Candida albicans [13]): 98.99% | Activity (Candida albicans [14]): 99.61% | Activity (Candida albicans [15]): 99.31% | Activity (Candida albicans [16]): 99.76% | Activity (Candida albicans [17]): 98.95% | Activity (Candida albicans [18]): 96.34% | Activity (Candida albicans [19]): 98.72% | Activity (Candida albicans [20]): 45.15% | Activity (Candida albicans [21]): 98.19% | Activity (Candida albicans [4]): 99.07% | Activity (Candida albicans [22]): 98.95% | Activity (Candida albicans [23]): 99.51% | Activity (Candida albicans [24]): 99.37% | Activity (Candida albicans [25]): 98.95%

CCOC(=O)CCn1nnc(-c2ccc(Cl)cc2)n1
Activity (Candida albicans [1]): 99% | Activity (Candida albicans [7]): 100% | Activity (Candida albicans [8]): 0.29 log10CFU/ml | Activity (Candida albicans [9]): 98.86% | Activity (Candida albicans [10]): 99.14% | Activity (Candida albicans [11]): 98.8% | Activity (Candida albicans [12]): 99.95% | Activity (Candida albicans [13]): 99.85% | Activity (Candida albicans [14]): 97.97% | Activity (Candida albicans [15]): 99.32% | Activity (Candida albicans [16]): 99.92% | Activity (Candida albicans [17]): 99.12% | Activity (Candida albicans [18]): 98.78% | Activity (Candida albicans [19]): 98.85% | Activity (Candida albicans [20]): 84.36% | Activity (Candida albicans [21]): 99.74% | Activity (Candida albicans [4]): 98.32% | Activity (Candida albicans [22]): 98.87% | Activity (Candida albicans [23]): 99.88% | Activity (Candida albicans [24]): 98.78% | Activity (Candida albicans [25]): 99.07%
